Only some compounds are listed: those with a hit (about 9.4% of all), similar ones and a draw of the others.
Beta cell apopt: beta cell apoptosis inhibition | protection from apoptosis, % (test concentration not listed) | 0.8% of 300,000 active | INS-1E cytokine-induced death, ATP luminescence, 48 h; percent of positive-control rescue, neutral wells zero;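 active = Every replicate reaches about 75%, or at least half do and their mean reaches it too, limit read from the data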;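 also: 0% = cytokine-treated negative control wells and 100% = positive control rescue; higher means more ATP so stronger rescue from cytokine killing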
SKKanGAS inh: SKKanGAS growth inhibition. S. pyogenes SKKanGAS, kanamycin growth, BacTiter-Glo, 6 h. inhibition, % at 7.5 µM. 1.3% of 300,000 active. AID 1662;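 active = mean replicate score, as percent of positive control median, at least 50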;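 also: strain carries kanamycin resistance gene driven by streptokinase promoter and grows in 40 µg/ml kanamycin; loss of luminescence reflects streptokinase promoter inhibition or plain growth inhibition; 0% = median of DMSO wells and 100% = positive control at its reference dose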
T cruzi inh: T. cruzi replication inhibition; AID 1885; 1.4% of 300,000 active; inhibition, % (no concentration beside the values); T. cruzi beta-gal in NIH3T3, luminescence, 90 h;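 active = mean inhibition across valid replicates above about 55%, limit read from the data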;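 also: signal also drops with host cell toxicity which is not excluded here; 0% = plate median of DMSO wells and 100% = zero luminescence signal; higher percent means less beta-gal luminescence so fewer parasites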
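Assay system: NIH/3T3 host cells with β-galactosidase reporter T. cruzi; input: 5,000 host fibroblasts per well; compound: single 50 nL compound addition per well in DMSO; timing: ≥90 h infection period, 3 h prior cell attachment; measured by: GalScreen β-gal luminescence, detergent lysis, 60 min; evaluation: percent inhibition of parasite-derived β-gal signal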
CSC inhib: cancer stem cell inhibition; cancer stem cell-like cells viability, luminescence; inhibition, % at 7.5 µM; 1.1% of 300,000 active; in the data active = inhibition above about 75%; tested in HMLE shEcad cells
Mdm2 MdmX PPI: disrupts the human Mdm2-MdmX interaction | O15151+Q00987 | SaOS-2 split-luciferase Mdm2/MdmX complementation, luminescence | inhibition, % at 8 µM | 3% of 330,000 active;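 active = inhibition of at least 50% at 8 µM in the primary screen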
Target sequence (O15151 whole entry, looked up): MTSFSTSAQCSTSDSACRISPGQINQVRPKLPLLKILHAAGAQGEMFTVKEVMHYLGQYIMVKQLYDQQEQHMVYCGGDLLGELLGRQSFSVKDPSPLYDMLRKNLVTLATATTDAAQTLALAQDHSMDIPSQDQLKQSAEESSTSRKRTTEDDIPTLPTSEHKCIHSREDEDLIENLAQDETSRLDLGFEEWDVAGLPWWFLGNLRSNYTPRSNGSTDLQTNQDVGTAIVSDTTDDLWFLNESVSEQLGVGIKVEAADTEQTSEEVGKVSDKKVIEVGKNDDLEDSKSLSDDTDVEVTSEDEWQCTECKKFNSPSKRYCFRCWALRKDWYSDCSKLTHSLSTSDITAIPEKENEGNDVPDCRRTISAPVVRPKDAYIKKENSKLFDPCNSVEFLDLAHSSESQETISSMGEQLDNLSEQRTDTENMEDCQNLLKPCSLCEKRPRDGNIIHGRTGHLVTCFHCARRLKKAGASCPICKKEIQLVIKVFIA
Target sequence (Q00987 whole entry, looked up): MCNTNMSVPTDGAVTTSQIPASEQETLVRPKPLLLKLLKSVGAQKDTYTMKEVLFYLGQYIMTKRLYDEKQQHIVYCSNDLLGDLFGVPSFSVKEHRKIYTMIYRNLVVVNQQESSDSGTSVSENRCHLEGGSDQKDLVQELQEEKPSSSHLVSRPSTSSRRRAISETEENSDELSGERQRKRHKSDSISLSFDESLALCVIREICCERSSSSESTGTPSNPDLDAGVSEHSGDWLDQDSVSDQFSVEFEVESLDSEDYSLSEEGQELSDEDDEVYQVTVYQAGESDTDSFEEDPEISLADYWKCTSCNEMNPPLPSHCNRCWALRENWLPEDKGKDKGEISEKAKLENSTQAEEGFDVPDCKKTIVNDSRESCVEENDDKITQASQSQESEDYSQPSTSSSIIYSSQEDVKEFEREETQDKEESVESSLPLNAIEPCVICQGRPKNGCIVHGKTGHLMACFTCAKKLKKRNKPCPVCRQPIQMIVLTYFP
L major viab: reduces viability of Leishmania major promastigotes; AID 1063; inhibition, % at 10 µM; resazurin fluorescence viability; 9% of 200,000 active; in the data active = inhibition above about 50%;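 also: promastigotes grown with compound for 44 hours at 28 °C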
* = called active by the depositor.

`COc1cccc(/C=C/C(=O)c2ccc3c(c2)OCCO3)c1OC` gave SKKanGAS inh -1.4, T cruzi inh -2.6, CSC inhib 11.9 and Mdm2 MdmX PPI -71.8.
`O=C(COC(=O)Cc1ccc(Cl)cc1)NCc1ccco1` gave Beta cell apopt 0.8, CSC inhib -14.7 and Mdm2 MdmX PPI 3.7.
`COc1ccccc1NC(=O)c1ccc(NS(=O)(=O)c2ccc(F)c(F)c2F)cc1` gave Beta cell apopt 10.6, SKKanGAS inh 13.5, T cruzi inh -21.5, CSC inhib 13.5, Mdm2 MdmX PPI -9.9 and L major viab 66.0*.
CN(C)c1ccc(C(C#N)c2ccccc2)nn1 (stereo unspecified) was read as Beta cell apopt -6.7, SKKanGAS inh -9.4, T cruzi inh 3.4, CSC inhib -15.8, Mdm2 MdmX PPI 2.6 and L major viab -9.5.
For CCN(CC)CCCN(C(C)=O)c1nc(-c2cc(OC)ccc2OC)cs1 the results were Beta cell apopt 1.9, SKKanGAS inh -9.9, T cruzi inh -12.7, CSC inhib -10.3, Mdm2 MdmX PPI -13.1 and L major viab 100.5*.
`Cc1ccc(-c2nc3ncccc3o2)cc1NC(=O)c1cccs1` gave Beta cell apopt -2.3, SKKanGAS inh -5.1, T cruzi inh -3.6, CSC inhib 14.5, Mdm2 MdmX PPI 9.0 and L major viab 94.8*.
Screening O=C(CCc1ccccc1)Nc1ccc2c(c1)C(=O)OC2 returned Beta cell apopt -11.7, SKKanGAS inh -2.9, T cruzi inh -6.7, CSC inhib 10.1 and Mdm2 MdmX PPI 0.5.
O=C(NN=C1c2ccccc2-c2ccccc21)c1cccc(Br)c1 was read as Beta cell apopt 18.4, SKKanGAS inh 71.8*, T cruzi inh 54.0, CSC inhib 13.2, Mdm2 MdmX PPI 40.0 and L major viab 89.4*.
`COCCNc1nnnc2c1sc1nc(N3CCOCC3)c3c(c12)CCCC3` gave L major viab 61.6*.
Screening O=C(NNc1ccccc1)C(=O)NNS(=O)(=O)c1ccc(CCCl)cc1 returned Beta cell apopt 0.3, SKKanGAS inh 0.4, T cruzi inh 71.7*, CSC inhib 105.1* and Mdm2 MdmX PPI -26.9.
For Cc1nc(SCC(=O)N2CCOCC2)c2c(C)c(C)sc2n1 the results were Beta cell apopt -5.4, SKKanGAS inh -4.8, T cruzi inh -11.7, CSC inhib -12.3 and Mdm2 MdmX PPI 17.5.
Screening Cc1cc(C(=O)OC(C(=O)Nc2cccc(C(F)(F)F)c2)c2ccccc2)c(C)o1 (stereo unspecified) returned Beta cell apopt 3.7, SKKanGAS inh 71.2*, T cruzi inh 41.2, CSC inhib -20.6, Mdm2 MdmX PPI 14.2 and L major viab 20.3.
O=c1cc(O)c2sc3nc(-c4ccccc4)cc(C(F)(F)F)c3c2[nH]1 was read as Beta cell apopt 5.7, SKKanGAS inh 28.0, T cruzi inh 9.7, CSC inhib -10.9, Mdm2 MdmX PPI -18.0 and L major viab -6.0.
CCN(CC(=O)Nc1c(F)cccc1F)C(=O)CC1CCCCC1 was read as Beta cell apopt -0.1, CSC inhib -14.8 and Mdm2 MdmX PPI -15.5.
Screening CCOc1ccccc1OCCOCCN1CC(C)OC(C)C1 (stereo unspecified) returned Beta cell apopt -3.3, SKKanGAS inh 0.5, T cruzi inh -1.8, CSC inhib -12.5, Mdm2 MdmX PPI 9.1 and L major viab 63.2*.
For CCn1ccnc1CN1CCc2c([nH]c3ccccc23)C1C1CCCCC1 (stereo unspecified) the results were Beta cell apopt 2.8, SKKanGAS inh 78.5*, T cruzi inh 30.1, CSC inhib 5.7, Mdm2 MdmX PPI -20.6 and L major viab 39.5.
Screening Cc1ccc(CNC(=O)C2CCN(c3nc(C)cc(C)n3)CC2)cc1 returned Beta cell apopt -5.2, SKKanGAS inh 1.4, T cruzi inh -0.4, CSC inhib 0.7 and Mdm2 MdmX PPI 24.1.
`CSc1cccc(CN2CCN(Cc3ccc(F)c(F)c3)C(CCO)C2)c1` (stereo unspecified) gave SKKanGAS inh 1.7, T cruzi inh 21.2, CSC inhib -0.8, Mdm2 MdmX PPI 29.4 and L major viab 78.8*.
For CCCn1ncc(CN2CCN(CCc3ccccc3)C(CCO)C2)c1C (stereo unspecified) the results were Beta cell apopt -6.7, SKKanGAS inh -16.3, T cruzi inh 11.5, CSC inhib 37.0, Mdm2 MdmX PPI -1.5 and L major viab 60.0*.
`COC(=O)c1cc(OC)c(OC)cc1NC(=O)c1cc(-c2ccccc2)nc2ccccc12` gave Beta cell apopt 45.6, SKKanGAS inh -18.5, T cruzi inh 8.4, CSC inhib 12.2, Mdm2 MdmX PPI 29.6 and L major viab -3.2.
`CCCSc1cc(N2CCCC2)nc(-c2ccccc2)n1` gave Beta cell apopt -3.4, SKKanGAS inh 51.9*, T cruzi inh -2.0, CSC inhib -1.5, Mdm2 MdmX PPI -6.4 and L major viab 6.1.
C/C(=N\NC(=O)c1nnn(-c2nonc2N)c1-c1ccc2c(c1)OCO2)c1ccccc1 was read as Beta cell apopt -2.0, SKKanGAS inh -1.2, T cruzi inh -16.7, CSC inhib 2.4 and Mdm2 MdmX PPI 17.6.
Cc1cccc(NC(=O)c2cc(-c3cc(C)cc(C)c3O)n[nH]2)c1 was read as Beta cell apopt 7.0, SKKanGAS inh 23.1, T cruzi inh 7.7, CSC inhib 76.2* and Mdm2 MdmX PPI 14.2.
For O=C(Nc1ncccn1)c1cc([N+](=O)[O-])cc([N+](=O)[O-])c1 the results were Beta cell apopt -10.9, SKKanGAS inh -13.2, T cruzi inh inconclusive, CSC inhib -16.0, Mdm2 MdmX PPI -23.6 and L major viab 98.7*.
`NC(=S)N/N=C/c1ccccc1O` gave Beta cell apopt 91.5*, SKKanGAS inh -1.1, T cruzi inh 7.1, CSC inhib 7.7 and Mdm2 MdmX PPI 5.2.
COc1ccc(NC(=O)c2cc(-c3cc(C)cc(C)c3O)n[nH]2)cc1Cl was read as Beta cell apopt 14.1, SKKanGAS inh 99.5*, T cruzi inh 1.2, CSC inhib 99.3*, Mdm2 MdmX PPI 35.8 and L major viab 99.9*.
Cn1c(=O)c2c(nc(N/N=C/c3ccc(OC(=O)c4ccco4)cc3)n2Cc2ccccc2)n(C)c1=O was read as Beta cell apopt 20.1, SKKanGAS inh 22.6, T cruzi inh 11.0, CSC inhib -0.9, Mdm2 MdmX PPI 41.6 and L major viab 61.3*.
Screening Cc1c(/C=C(\C#N)c2nn(-c3ccccc3)c(N)c2C#N)c2ccccc2n1Cc1ccc(F)cc1 returned Beta cell apopt -1.0, SKKanGAS inh 1.4, T cruzi inh 15.7, CSC inhib -6.1, Mdm2 MdmX PPI 36.9 and L major viab -1.3.
CCCC(=O)Nc1cccc(-c2cn3cccnc3n2)c1 was read as Beta cell apopt -3.6, SKKanGAS inh -3.4, T cruzi inh 2.7, CSC inhib -12.6, Mdm2 MdmX PPI 29.8 and L major viab 90.5*.

Source: PubChem BioAssay
